Source: ChEMBL document CHEMBL3576822 (J Med Chem, 2015)
Active and inactive are the calls of the source. No cut-off for these calls is given here.

Key:
[1] = biological target: T1, Growth hormone secretagogue receptor type 1 (Homo sapiens, UniProt Q92847); assay: Inverse agonist activity at human GHSR1a receptor expressed in COS-7 cells assessed as inositol phosphate accumulation after 2 hrs by anion exchange chromatography; format: functional, cell-based
[2] = biological target: T1, Growth hormone secretagogue receptor type 1; assay: Inverse agonist activity at human GHSR1a receptor expressed in COS-7 cells assessed as inositol phosphate accumulation after 2 hrs by anion exchange chromatography relative to control; format: functional, cell-based
[3] = biological target: T2, Neuropeptide Y receptor type 2 (Homo sapiens, UniProt P49146); assay: Agonist activity at human neuropeptide Y Y2 receptor expressed in COS-7 cells cotransfected with chimeric Gi/q protein assessed as inositol phosphate accumulation after 2 hrs by anion exchange chromatography; format: functional, cell-based
T2 sequence (P49146 whole entry): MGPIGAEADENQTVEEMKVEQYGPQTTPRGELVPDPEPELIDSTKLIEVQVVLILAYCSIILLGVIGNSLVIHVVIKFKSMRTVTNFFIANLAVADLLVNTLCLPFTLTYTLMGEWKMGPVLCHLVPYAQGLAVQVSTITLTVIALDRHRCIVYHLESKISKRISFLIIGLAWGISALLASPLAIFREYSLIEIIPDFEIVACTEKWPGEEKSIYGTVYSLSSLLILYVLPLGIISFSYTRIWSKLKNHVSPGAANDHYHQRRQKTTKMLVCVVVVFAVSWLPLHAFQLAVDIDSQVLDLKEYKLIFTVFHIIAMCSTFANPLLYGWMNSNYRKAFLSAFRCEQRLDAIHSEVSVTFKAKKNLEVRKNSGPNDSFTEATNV
Summary of the method: (§1)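 Inositol phosphate turnover in COS-7 cells stably co-expressing human Y2 receptor and chimeric Gi/q protein; concentration-response curves, responses as % of maximum Y2 activity; SEM over two biological replicates.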

[4] = biological target: T3, Neuropeptide Y receptor type 2 (Homo sapiens) (UniProt P49146); assay: Agonist activity at human neuropeptide Y Y2 receptor expressed in COS-7 cells cotransfected with chimeric Gi/q protein assessed as inositol phosphate accumulation after 2 hrs by anion exchange chromatography relative to control; format: functional, cell-based; summary of the method: as §1
T3 sequence (whole entry): T2 sequence (P49146 whole entry)

[5] = biological target: T1, Growth hormone secretagogue receptor type 1; assay: Displacement of [125I]ghrelin from human eYFP-fused ghrelin receptor expressed in COS7 cells after 75 mins by competitive receptor binding assay; format: cell-based, COS-7
[6] = biological target: T2, Neuropeptide Y receptor type 2; assay: Displacement of [125I]PYY from human neuropeptide Y Y2 receptor expressed in HEK293 cells cotransfected with eYFP fusion protein after 2 hrs by competitive receptor binding assay; format: cell-based
Summary of the method: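 Competitive binding against 125I-PYY in HEK-293 cells stably expressing human Y2 receptor; concentration-response curves.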

[7] = biological target: T4, Neuropeptide Y receptor type 1 (Homo sapiens) (UniProt P25929); assay: Agonist activity at human neuropeptide Y Y1 receptor expressed in COS-7 cells cotransfected with chimeric Gi/q protein assessed as inositol phosphate accumulation at 1 uM after 2 hrs by anion exchange chromatography; format: functional, cell-based
T4 sequence (whole entry): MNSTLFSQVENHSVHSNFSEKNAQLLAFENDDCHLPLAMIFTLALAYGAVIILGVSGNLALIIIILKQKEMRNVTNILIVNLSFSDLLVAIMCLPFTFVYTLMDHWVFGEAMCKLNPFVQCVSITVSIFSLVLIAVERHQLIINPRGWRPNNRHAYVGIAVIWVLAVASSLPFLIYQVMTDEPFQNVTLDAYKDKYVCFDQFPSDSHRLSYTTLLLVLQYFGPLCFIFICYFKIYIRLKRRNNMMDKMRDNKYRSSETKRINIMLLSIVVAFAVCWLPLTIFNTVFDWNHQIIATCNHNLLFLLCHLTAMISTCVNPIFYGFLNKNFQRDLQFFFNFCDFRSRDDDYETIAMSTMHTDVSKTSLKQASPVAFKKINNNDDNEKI
Summary of the method: (§2)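 COS-7 cells stably co-expressing the corresponding human Y receptor plus a chimeric Gi/q protein; single high concentration tested in inositol phosphate accumulation; response as % of NPY response at each receptor; SEM over two biological replicates.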

[8] = biological target: Neuropeptide Y receptor type 4 (Homo sapiens) (UniProt P50391); assay: Agonist activity at human neuropeptide Y Y4 receptor expressed in COS-7 cells cotransfected with chimeric Gi/q protein assessed as inositol phosphate accumulation at 1 uM after 2 hrs by anion exchange chromatography; format: functional, cell-based; summary of the method: as §2
[9] = biological target: T5, Neuropeptide Y receptor type 5 (Homo sapiens) (UniProt Q15761); assay: Agonist activity at human neuropeptide Y Y5 receptor expressed in COS-7 cells cotransfected with chimeric Gi/q protein assessed as inositol phosphate accumulation at 1 uM after 2 hrs by anion exchange chromatography; format: functional, cell-based; summary of the method: as §2
T5 sequence (whole entry): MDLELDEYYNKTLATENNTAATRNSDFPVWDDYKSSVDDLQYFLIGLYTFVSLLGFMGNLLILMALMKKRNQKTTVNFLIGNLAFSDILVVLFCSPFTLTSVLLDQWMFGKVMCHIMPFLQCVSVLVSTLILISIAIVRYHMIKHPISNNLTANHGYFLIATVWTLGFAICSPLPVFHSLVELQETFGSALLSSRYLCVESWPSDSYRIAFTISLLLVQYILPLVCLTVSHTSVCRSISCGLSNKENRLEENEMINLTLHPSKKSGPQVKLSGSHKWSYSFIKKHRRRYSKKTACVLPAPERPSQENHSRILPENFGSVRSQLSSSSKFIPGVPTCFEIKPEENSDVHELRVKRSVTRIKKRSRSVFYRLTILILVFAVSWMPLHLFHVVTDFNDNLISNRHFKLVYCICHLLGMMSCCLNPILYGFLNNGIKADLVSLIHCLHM

[10] = test system: Mus musculus; assay: Effect on food intake in diet-induced obese C57BL/6JRj mouse at 500 nM/kg, sc; format: functional, organism-based
Summary of the method: (§3)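 Freely fed diet-induced obese mice, saline control group; single acute dose, SC at 500 nM/kg or IP at 50, 100 or 250 nM/kg; cumulative food intake and body weight recorded.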

[11] = test system: Mus musculus; assay: Effect on body weight in diet-induced obese C57BL/6JRj mouse at 500 nM/kg, sc; format: functional, organism-based; summary of the method: as §3
[12] = test system: Mus musculus; assay: Effect on food intake in diet-induced obese C57BL/6JRj mouse at 50 to 250 nM/kg, ip; format: functional, organism-based; summary of the method: as §3
[13] = test system: Mus musculus; assay: Effect on body weight in diet-induced obese C57BL/6JRj mouse at 50 to 250 nM/kg, ip; format: functional, organism-based; summary of the method: as §3
[14] = test system: Mus musculus; assay: Effect on food intake in diet-induced obese C57BL/6JRj mouse at 100 nM/kg, ip administered daily for 10 days; format: functional, organism-based
Summary of the method: (§4)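 Freely fed diet-induced obese mice randomized to groups, saline as control; daily IP injection at 100 nM/kg for 10 days; cumulative food intake and body weight tracked in parallel; drug-by-time interaction analysed by repeated-measures ANOVA.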

[15] = test system: Mus musculus; assay: Effect on body weight in diet-induced obese C57BL/6JRj mouse at 100 nM/kg, ip administered daily for 10 days; format: functional, organism-based; summary of the method: as §4
[16] = test system: Mus musculus; assay: Decrease in food intake in diet-induced obese C57BL/6JRj mouse at 0.25 nM/h, sc administered via osmotic minipumps daily for 14 days; format: functional, organism-based
[17] = test system: Mus musculus; assay: Effect on body weight in diet-induced obese C57BL/6JRj mouse at 0.25 nM/h, sc administered via osmotic minipumps daily for 14 days; format: functional, organism-based

T1 sequence (Q92847 whole entry): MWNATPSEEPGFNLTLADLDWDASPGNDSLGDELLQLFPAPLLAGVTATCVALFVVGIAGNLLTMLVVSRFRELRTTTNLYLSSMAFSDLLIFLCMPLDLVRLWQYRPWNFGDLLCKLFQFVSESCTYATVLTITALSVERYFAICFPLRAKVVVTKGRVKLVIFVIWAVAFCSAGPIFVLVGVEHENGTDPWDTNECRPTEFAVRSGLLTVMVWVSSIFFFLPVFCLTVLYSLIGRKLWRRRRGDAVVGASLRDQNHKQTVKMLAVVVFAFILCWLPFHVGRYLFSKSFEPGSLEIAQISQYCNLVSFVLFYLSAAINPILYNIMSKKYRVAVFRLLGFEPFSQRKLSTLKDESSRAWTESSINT
Neuropeptide Y receptor type 4 (Homo sapiens), sequence (P50391 whole entry): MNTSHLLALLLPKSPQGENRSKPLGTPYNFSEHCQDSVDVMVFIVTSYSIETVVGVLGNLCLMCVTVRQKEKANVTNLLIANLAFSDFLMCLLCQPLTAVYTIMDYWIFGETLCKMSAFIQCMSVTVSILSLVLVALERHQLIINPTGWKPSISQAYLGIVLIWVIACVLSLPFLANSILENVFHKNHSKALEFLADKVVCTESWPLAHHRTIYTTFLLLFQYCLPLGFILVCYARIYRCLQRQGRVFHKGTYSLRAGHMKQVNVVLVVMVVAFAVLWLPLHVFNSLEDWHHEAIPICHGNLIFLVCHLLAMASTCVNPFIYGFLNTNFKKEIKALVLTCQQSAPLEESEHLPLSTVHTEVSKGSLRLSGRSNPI

Work on `CC(=O)NC(CNC(=O)CCC(=O)N[C@@H](CCCCN)C(=O)N[C@H](Cc1cccc2ccccc12)C(=O)N[C@@H](Cc1ccccc1)C(=O)N[C@H](Cc1c[nH]c2ccccc12)C(=O)N[C@@H](CC(C)C)C(=O)N[C@@H](CC(C)C)C(N)=O)C(=O)N[C@@H](CC(C)C)C(=O)N[C@@H](CCCNC(=N)N)C(=O)N[C@@H](Cc1cnc[nH]1)C(=O)N[C@@H](Cc1ccc(O)cc1)C(=O)N[C@@H](CC(C)C)C(=O)N[C@@H](CC(N)=O)C(=O)N[C@@H](CC(C)C)C(=O)N[C@@H](CC(C)C)C(=O)N[C@H](C(=O)N[C@@H](CCCNC(=N)N)C(=O)N[C@@H](CCC(N)=O)C(=O)N[C@@H](CCCNC(=N)N)C(=O)N[C@@H](Cc1ccc(O)cc1)C(N)=O)[C@@H](C)O` (some centres not stated) yielded an EC50 [1] of 0.0417 µM, an Efficacy [2] of 82% and an EC50 [3] of 0.0032 µM. It also gave an Efficacy [4] of 84%, an IC50 [5] of 0.0971 µM and an IC50 [6] of 0.0614 µM. The Efficacy [7] was < 25%, the Efficacy [8] was < 25% and the Efficacy [9] was 33%. The Activity [10] was “inactive”, the Activity [11] was “inactive” and the Activity [12] was “inactive”. For the same compound, the Activity [13] was “inactive”, the Activity [14] was “inactive” and the Activity [15] was “inactive”. For the same compound, the inhibition [16] was “Active” and the Activity [17] was “inactive”.
